Experimental data collected from several papers.
Compare with care: the assays were run in different laboratories.
IDE: Insulin-degrading enzyme (IDE, Homo sapiens, UniProt P14735)
MET: Hepatocyte growth factor receptor (MET, Homo sapiens, UniProt P08581)
P2RX7: P2X purinoceptor 7 (P2RX7, Homo sapiens, UniProt Q99572)

The IC50 of `CCOc1ccc2c(-c3cc(C)nc(Nc4cc(OC)cc(C(F)(F)F)c4)n3)cnn2n1` is reported as > 10 µM (Homeodomain-interacting protein kinase 1 (HIPK1, Homo sapiens, UniProt Q86Z02); enzyme activity, inhibitor).
With `CC1(C)CC(=O)C=C(NC(=O)Nc2ccc(O)cc2)C1` the IC50 was 3.3 µM (crk3 (Leishmania mexicana, UniProt O15851); enzyme activity, inhibitor, radiometric).
For `CC(C)(C)OC(=O)[C@H](Cc1c[nH]cn1)NC(=O)CN(CC(=O)O)Cc1ccccc1`, the IC50 was 0.8 µM (IDE; enzyme activity, inhibitor, fluorescence).
The IC50 of `Cc1cnc(-c2ccc(-c3ccc(NC(=O)Nc4c(F)cc(F)cc4F)cc3F)c3c2C(=O)NC3)[nH]1` is reported as 0.0136 µM (MET; enzyme activity, inhibitor).
`CC(C)(C)n1nc(-c2ccc3nc(OC4CC4)ccc3c2)c(C(N)=O)c1N` has an IC50 of > 10 µM (Tyrosine-protein kinase JAK3 (JAK3, Homo sapiens, UniProt P52333); cell-free assay).
`CNC(=O)c1cc2c(Oc3ccc(NC(=O)C4(C(=O)Nc5ccc(F)cc5)CC4)cc3)ccnc2cc1OC` has an IC50 of 0.005 µM (Hepatocyte growth factor receptor (MET, Homo sapiens, UniProt P08581, Y1230H); enzyme activity, inhibitor, radiometric).
`COC(=O)[C@H](Cc1c[nH]cn1)NC(=O)CN(CC(=O)O)Cc1ccc(C(C)(C)C)cc1` gave an IC50 of 2.9 µM (IDE; enzyme activity, inhibitor, fluorescence).
`CN1CCN(c2ccc(Nc3ncc4cc(C#N)c(=O)n(C5CCCC5)c4n3)cc2)CC1` gave an IC50 of 0.399 µM (Serine/threonine-protein kinase Nek9 (NEK9, Homo sapiens, UniProt Q8TD19); enzyme activity, inhibitor).
With `Cc1ccc(/C=C2\C=C(CC(=O)O)c3cc(F)ccc32)cc1` the IC50 was ~26 µM (Prostaglandin G/H synthase 2 (Ptgs2, Mus musculus, UniProt Q05769); enzyme activity, inhibitor).
The IC50 of `CCCCCCCCCCC[C@@H](C[C@@H]1OC(=O)[C@H]1CCCCCC)OC(=O)[C@H](CC(C)C)NC=O` is reported as 0.168 µM (Lysosomal acid lipase/cholesteryl ester hydrolase (LIPA, Homo sapiens, UniProt P38571); enzyme activity, inhibitor).
The IC50 of `Sc1nnc(-c2cc(-c3ccccc3)nc3ccccc23)o1` is reported as 7.27 µM (P2RX7; calcium signal, antagonist).
For `O=C(O)[C@H](Cc1ccc2ccccc2c1)NC(=O)C1(c2ccc(F)cc2)CCN(S(=O)(=O)c2ccccc2)CC1`, the IC50 was 150 µM (Gag-Pol polyprotein, integrase (gag-pol, Human immunodeficiency virus 1, UniProt P12497); enzyme activity, inhibitor, TR-FRET).
With `CC(C)COC(=O)[C@H](Cc1cnc[nH]1)NC(=O)CN(CC(=O)O)Cc1ccccc1` the IC50 was 0.6 µM (IDE; enzyme activity, inhibitor, fluorescence).
`CCOCc1nc(O)c(-c2nnc(Cc3ccc(Cl)cn3)o2)c(O)c1-c1c(OC)cccc1OC` gave an IC50 of > 30 µM (Alpha-1B adrenergic receptor (ADRA1B, Homo sapiens, UniProt P35368); ligand displacement, radioligand).
`Cc1cc(Oc2ccc(NC(=O)c3sc(-c4ccc(F)cc4)nc3C)cc2)c2nncn2n1` gave an IC50 of 0.79 µM (MET; enzyme activity, inhibitor, mobility shift).
For `CCCCCCN(CC(=O)O)CC(=O)N[C@@H](Cc1c[nH]cn1)C(=O)OC`, the IC50 was 0.4 µM (IDE; enzyme activity, inhibitor, fluorescence).
For `CCCc1ccc(S(=O)(=O)Oc2ccccc2NC(=O)c2ccc3ncccc3c2)cc1`, the IC50 was 2.17 µM (P2RX7; calcium signal, antagonist).
`C[C@H]1C[C@@H](N2C(=N)N[C@](C)(c3cccc(Nc4ccc(C5CC5)nc4)c3Cl)CC2=O)CCO1` gave an IC50 of 8 µM (Sodium channel protein type 10 subunit alpha (SCN10A, Homo sapiens, UniProt Q9Y5Y9); ion current, inhibitor, patch clamp).
